Bioassay records as filed in PubChem.
proCasp3 act = activates human procaspase-3. 330,000 tested, 0.11% active. P42574. activation, % at 8.5 µM. recombinant procaspase-3 D3A, Ac-DEVD-pNA absorbance 405 nm. AID 463141;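 active = activation above the mean of all tested compounds plus 3 SD, cut at about 21% in these data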;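 also: 0% = DMSO alone and 100% = DMSO wells spiked with extra 5 µM PC-3 D3A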
Target sequence (P42574 whole entry D9A/D28A/D175A): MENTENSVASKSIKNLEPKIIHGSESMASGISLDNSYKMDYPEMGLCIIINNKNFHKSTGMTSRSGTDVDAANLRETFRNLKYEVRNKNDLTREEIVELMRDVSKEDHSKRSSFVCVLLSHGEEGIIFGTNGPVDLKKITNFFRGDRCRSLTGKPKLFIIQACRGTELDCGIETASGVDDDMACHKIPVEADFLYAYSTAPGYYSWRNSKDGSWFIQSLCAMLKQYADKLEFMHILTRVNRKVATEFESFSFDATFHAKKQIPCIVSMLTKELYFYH
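Compound: 8.5 µM single point, 0.8% DMSO / Material: Autoprocessing-dead procaspase-3 D3A mutant enzyme / Timing: 1 h preincubation plus 2 h reaction at 25 °C / Medium: Zinc-free HEPES/NaCl buffer with 0.01% Triton X-100 at pH 7.4 / Technique: 405 nm absorbance of p-nitroaniline, reads at 0 and 120 min / Repeats: one well per compound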
Tb MetRS inh = blocks T. brucei methionyl-tRNA synthetase activity | purified T. brucei MetRS, ATP depletion, Kinase-Glo luminescence | inhibition, % at 11.9 µM | 360,000 tested, 0.4% active;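 active = inhibition above a per-plate cutoff of the control wells' mean inhibition plus 3 SD, cut at about 5.5% in these data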;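 also: 0% = DMSO wells median and 100% = median of wells with control inhibitor compound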
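Measured by: Kinase-Glo luciferase luminescence reporting remaining unconsumed ATP. Material: purified T. brucei MetRS enzyme. Doses: 11.9 µM compound single dose, 0.9% DMSO. Medium: HEPES buffer containing pyrophosphatase, BSA, spermine, DTT. Times: 15 min preincubation, 2 h reaction, all 25 °C. Reagent: methionine, ATP and bulk E. coli tRNA.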
MsrA inhibitor = inhibits bovine methionine sulfoxide reductase A. purified bovine MsrA, absorbance read-out. inhibition, % at 15.5 µM. 360,000 tested, 0.75% active; in the data active = inhibition above about 4.5%;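 also: 0% = vehicle wells with enzyme and 100% = reference inhibitor wells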
bovine MsrA act = activators of bovine methionine sulfoxide reductase A | purified bovine MsrA, absorbance read-out | activation, % at 10.6 µM | 360,000 tested, 0.3% active; in the data active = activation above about 7.5%;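 also: 0% = vehicle and 100% = reference activator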
proCasp7 act = activates human procaspase-7, counter-screen for procaspase-3 activators; P55210; recombinant procaspase-7, Ac-DEVD-pNA absorbance 405 nm; D23A/D198A/D206A triple mutant, cannot self-cleave; scale: DMSO 0, 5 µM enzyme 100; activation, % at 8.5 µM; 330,000 tested, 0.093% active; AID 463210;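 active = percent activation above the screen-wide mean plus 3 SD, cut at about 25% in these data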
Target sequence (P55210 whole entry D23A/D198A/D206A): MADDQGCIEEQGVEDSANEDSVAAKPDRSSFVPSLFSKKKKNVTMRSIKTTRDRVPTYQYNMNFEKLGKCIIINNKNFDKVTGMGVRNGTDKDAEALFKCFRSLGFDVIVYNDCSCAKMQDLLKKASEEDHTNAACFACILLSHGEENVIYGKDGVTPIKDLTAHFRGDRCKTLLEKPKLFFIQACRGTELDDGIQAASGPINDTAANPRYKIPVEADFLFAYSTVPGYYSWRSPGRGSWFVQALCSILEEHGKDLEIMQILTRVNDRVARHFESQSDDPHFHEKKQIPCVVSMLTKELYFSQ
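System: Uncleavable procaspase-7 mutant enzyme; Amount: 2 µM procaspase-7 mutant as dispensed; Schedule: 1 h compound preincubation, 2 h substrate cleavage, 25 °C; Measured by: 405 nm absorbance of p-nitroaniline; Evaluation: percent activation from buffer-corrected 0–120 min absorbance change; Control set: low DMSO alone, high DMSO plus 5 µM PC-7.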
Tb MetRS conf = Trypanosoma brucei MetRS inhibition confirmed | shares compounds with Tb MetRS inh | T. brucei MetRS enzyme, luminescence (ATP depletion) | inhibition, % at 11.9 µM | 1,400 tested, 93% active | AID 624412; in the data active = inhibition above about 7%
Jurkat tox = Jurkat T cell cytotoxicity for MetRS hits; shares compounds with Tb MetRS inh; Jurkat cells viability, ATP luminescence; inhibition, % at 8.3 µM; 1,400 tested, 12% active; in the data active = inhibition above about 15%;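 also: 0% = vehicle and 100% = reference inhibitor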
Tb MetRS inh FP = T. brucei MetRS inhibition, orthogonal assay; shares compounds with Tb MetRS inh; purified T. brucei MetRS, fluorescence polarization; inhibition, % at 11.9 µM; 1,400 tested, 44% active; in the data active = inhibition above about 17%;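 also: 0% = vehicle wells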
An asterisk follows results filed as active; · = no result given. Only some compounds are listed: those with a hit (about 1.5% of all), similar ones and a draw of the others.

SMILES	proCasp3 act	Tb MetRS inh	MsrA inhibitor	bovine MsrA act	proCasp7 act	Tb MetRS conf	Jurkat tox	Tb MetRS inh FP
COc1cc(CNc2nc3ccccc3[nH]2)cc(OC)c1OC	7	16*	-1	0	7	32*	11	9
S=C(NCCSCc1ccc(Cl)cc1)Nc1ccccc1	0	30*	0	-5	7	51*	5	50*
CC(=O)c1cccc(NC(=O)C(C)OC(=O)CNC(=O)c2ccc(C)s2)c1 (centres undefined)	7	14*	0	-4	6	29*	1	11
C[C@@H]1NS(=O)(=O)c2c(F)cccc2O[C@@H]1c1ccccc1	·	·	0	·	·	·	·	·
C/C(=N/Nc1ccccc1[N+](=O)[O-])c1ccc([N+](=O)[O-])cc1	-2	0	0	-3	3	·	·	·
CC(C)C[C@@H]1COc2cc(NCCO)ccc2S(=O)(=O)N1	·	·	-1	·	·	·	·	·
NC(=O)C1CCN(CC(=O)c2c[nH]c3ccc(F)cc23)CC1	0	4	0	-2	8	·	·	·
CCOc1ccccc1NC(=O)COc1coc(CN2CCCc3ccccc32)cc1=O	-4	0	0	-8	1	·	·	·
CN1CCN(C(CNC(=O)Nc2ccc(Cl)cc2)c2ccc(F)cc2)CC1 (centres undefined)	11	28*	1	0	1	52*	9	29*
Cc1ccc(CCNC(=O)CCc2nc3ccccc3[nH]2)cc1	0	21*	-1	-1	3	37*	-4	16
Cc1cc2c(c(=O)n1CC1CCCO1)C(c1ccc3c(c1)OCO3)C(C#N)=C(N)O2 (centres undefined)	-6	60*	0	-7	6	75*	-3	49*
COc1ccc(NC(=O)N(Cc2cc3cc(C)ccc3[nH]c2=O)CC2CCCO2)cc1 (centres undefined)	4	12*	1	-4	12	49*	12	17*
CC(C)Nc1ccc(Nc2ccnc3cc4ccccc4cc23)cc1	-2	85*	0	1	-11	88*	80*	90*
CCCCS(=O)(=O)N1CCN(C(=O)C(=O)c2cccc(C(F)(F)F)c2)CC1	·	·	0	·	·	·	·	·
Clc1cc2c(cc1/C=N/Nc1nc(N3CCOCC3)nc(N3CCOCC3)n1)OCO2	0	-1	4	-4	3	·	·	·
COc1cccc(-c2c(-c3ccccc3OC)ncn2Cc2cccc(-c3ccccc3)c2)c1	·	-1	2	·	·	·	·	·
O=C(NCc1cc(Cl)cc(Cl)c1)c1ccc2nc(COCCO)[nH]c2c1	·	21*	0	0	·	55*	-8	30*
Cn1c(CCCOc2ccc(Cl)cc2Cl)nnc1SCC(=O)Nc1cccc(F)c1	-1	6.8*	-1	-2	8	34*	-5	41*
Cc1cc(N/N=C/c2ccc(O)cc2O)nc(N2CCOCC2)n1	-3	0	4	-9	4	·	·	·
Cn1nnc(NCc2cc(Br)ccc2OCc2cccs2)n1	2	20*	0	-3	-9	28*	3	13
O=C(NCc1ccccc1)[C@H]1CCCN1C(=O)[C@H]1CCCN1C(=O)c1ccc(F)cc1	·	·	1	·	·	·	·	·
COC(=O)C1=C(C)NC(C)=C(C(=O)OC)C(N2C(=O)CCC2=O)C1 (centres undefined)	·	·	1	·	·	·	·	·
CC(C)(C)OC(=O)C(Oc1ccccc1[N+](=O)[O-])C(=O)OC(C)(C)C	·	0	2	·	·	·	·	·
O=C(Nc1ccccc1)Nc1ccc(Cl)c(S(=O)(=O)N2CCOCC2)c1	4	15*	0	1	14	19*	14	15
Cc1ccccc1-n1c(SCc2cc(=O)n3ccccc3n2)nc2[nH]ncc2c1=O	-3	0	2	1	11	·	·	·
SMILES	proCasp3 act	Tb MetRS inh	MsrA inhibitor	bovine MsrA act	proCasp7 act	Tb MetRS conf	Jurkat tox	Tb MetRS inh FP
CC(=O)C1=C(O)CCCC1=NCc1nc2ccccc2[nH]1	-5	6.2*	0	-2	-10	12*	-6	9
CC(C)(C)[C@H]1C=C(C(=O)NCc2nc3ccccc3[nH]2)O[C@@H](OCCCCO)C1	3	57*	0	-4	3	97*	-6	61*
COc1cc2c(cc1OC)C(C)N(C(=O)c1cc3c(s1)-c1c(C)cccc1OC3)CC2 (centres undefined)	9	-2	1	-2	22	·	·	·
O=[N+]([O-])c1ccc(N2CCN(S(=O)(=O)c3ccc(Cl)cc3)CC2)cc1NCc1cccnc1	-2	-1	1	-9	6	·	·	·
O=C(Nc1cc(Cl)ccc1F)c1ccc(-n2cncn2)c([N+](=O)[O-])c1	7	22*	0	-6	5	58*	-2	21*
COc1ccc(OC)c(-n2c(SCC(=O)Nc3cc(C)on3)nnc2-c2c[nH]c3ccccc23)c1	2	18*	0	-10	-1	25*	6	9
Cc1ccc2nc(/C(C#N)=C/c3ccc(-c4ccccc4C(=O)O)o3)[nH]c2c1	-2	6.0*	1	-2	-14	22*	4	4
CCOC(=O)C(=O)C1=CN(Cc2ccccc2)C=C(C#N)C1	-2	1	1	2	4	·	·	·
C(=N\Nc1nc2ccccc2[nH]1)/c1ccccc1	6	3	4	-3	3	·	·	·
Cc1[nH]c2ccccc2c1C(=O)C(=O)N1CC(C)OC(C)C1 (centres undefined)	7	1	3	-6	-1	·	·	·
O=c1sc(N2CCN(c3ccccc3F)CC2)nc2ccsc12	-1	-1	0	-1	2	·	·	·
CC(=O)Nc1ccc(Nc2nc(C)nc3c2oc2ccccc23)cc1	3	0	3	-5	4	·	·	·
O=C1CC(SCc2nc3ccccc3[nH]2)C(=O)N1c1cccc(Cl)c1 (centres undefined)	-19	80*	0	-3	-9	91*	-1	61*
O=C(C(=O)N1CCC(CNS(=O)(=O)c2cc(C(F)(F)F)cc(C(F)(F)F)c2)CC1)c1cc2ccccc2o1	·	·	1	·	·	·	·	·
Cc1cccc(NC(=O)NCC(c2ccc(F)cc2)N2CCN(C)CC2)c1 (centres undefined)	5	1	-1	-4	2	·	·	·
O=C1CC(SCCc2nc3ccccc3[nH]2)C(=O)N1c1ccc(F)c(Cl)c1 (centres undefined)	-18	33*	0	-1	-12	54*	1	30*
CC1(C)NC(=O)N(CCCCOc2ccc(Br)cc2Cl)C1=O	2	4	0	-12	9	·	·	·
C[C@H]1C=C(C(=O)NCc2nc3ccccc3[nH]2)O[C@@H](OCCCCO)C1	-27	14*	0	-2	-21	54*	0	27*
COCCNc1nc(Nc2ccc(F)cc2)c2sccc2n1	·	0	1	-3	·	·	·	·
